Experimental data published in ChEMBL document CHEMBL1140710, “Structure-activity relationships of cyclic lactam analogues of alpha-melanocyte-stimulating hormone (alpha-MSH) targeting the human melanocortin-3 receptor” (J Med Chem, 2008).

target: T1, Melanocortin receptor 5 (Homo sapiens, UniProt P33032); test: Displacement of [125I][Nle4,D-Phe7]alpha-MSH from human MC5 receptor expressed in HEK293 cells; type: cell-based
Outline: (§1)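 Whole stably transfected HEK293 cells seeded 48 h before assay at 50000 cells/well. Binding buffer: MEM, 25 mM HEPES pH 7.4, 0.2% BSA, 1 mM 1,10-phenanthroline, leupeptin, bacitracin. Cells washed, lysed with NaOH/Triton X-100, gamma-counted. IC50 is mean of two triplicate experiments.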

T1 sequence (P33032 whole entry): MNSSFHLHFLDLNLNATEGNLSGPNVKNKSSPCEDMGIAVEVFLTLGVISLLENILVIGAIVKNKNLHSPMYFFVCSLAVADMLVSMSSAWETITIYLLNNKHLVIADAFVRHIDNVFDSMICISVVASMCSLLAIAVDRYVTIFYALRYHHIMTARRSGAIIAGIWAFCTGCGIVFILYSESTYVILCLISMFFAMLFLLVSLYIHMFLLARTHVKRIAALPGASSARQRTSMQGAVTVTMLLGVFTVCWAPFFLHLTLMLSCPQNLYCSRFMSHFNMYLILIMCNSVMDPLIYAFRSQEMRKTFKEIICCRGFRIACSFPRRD

| Compound | IC50 [µM] |
| --- | --- |
| NC(=O)[C@@H]1CCCCNC(=O)c2cccc(n2)C(=O)N[C@H](Cc2ccc3ccccc3c2)C(=O)N[C@@H](CCCN=C(N)N)C(=O)N[C@@H](Cc2c[nH]c3ccccc23)C(=O)N1 | > 10 |
| N=C(N)NCCC[C@@H]1NC(=O)[C@@H](Cc2ccc3ccccc3c2)NC(=O)[C@@H]2CCCN2C(=O)/C=C\C(=O)NCCCC[C@@H](C(N)=O)NC(=O)[C@H](Cc2c[nH]c3ccccc23)NC1=O | 0.12 |
| N=C(N)NCCC[C@@H]1NC(=O)[C@@H](Cc2ccccc2)NC(=O)c2nccnc2C(=O)NCCCC[C@@H](C(N)=O)NC(=O)[C@H](Cc2c[nH]c3ccccc23)NC1=O | > 10 |
| N=C(N)NCCC[C@@H]1NC(=O)[C@@H](Cc2ccccc2)NC(=O)[C@@H]2CCCN2C(=O)c2ccccc2C(=O)NCCCC[C@@H](C(N)=O)NC(=O)[C@H](Cc2c[nH]c3ccccc23)NC1=O | > 1 |

target: T2, Melanocortin receptor 3 (Homo sapiens, UniProt P41968); test: Agonist activity at human MC3 receptor expressed in HEK293 cells assessed as intracellular cAMP accumulation at 10 uM relative to MT2; type: functional, cell-based
T2 sequence (P41968 whole entry): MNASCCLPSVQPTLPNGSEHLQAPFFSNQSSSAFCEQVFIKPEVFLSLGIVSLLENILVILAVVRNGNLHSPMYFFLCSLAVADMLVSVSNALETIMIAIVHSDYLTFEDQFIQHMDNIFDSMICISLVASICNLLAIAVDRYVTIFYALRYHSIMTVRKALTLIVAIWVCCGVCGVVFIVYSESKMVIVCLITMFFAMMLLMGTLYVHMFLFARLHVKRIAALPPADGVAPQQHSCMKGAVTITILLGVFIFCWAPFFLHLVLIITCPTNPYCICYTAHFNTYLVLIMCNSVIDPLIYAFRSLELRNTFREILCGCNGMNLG
Outline: (§2)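 Stably transfected HEK293 cells seeded 48 h before assay at 50000 cells/well. Cells preincubated 1 min at 37 °C in Earle's balanced salt solution with 0.5 mM IBMX, then exposed to 10 μM peptide for 3 min at 37 °C. Cells boiled 7 min, cAMP measured by [3H]cAMP/PKA competition with a standard curve. Result expressed as percent of cAMP produced by 10 μM MT-II.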

| Compound | Activity [%] |
| --- | --- |
| N=C(N)NCCC[C@@H]1NC(=O)[C@@H](Cc2ccc3ccccc3c2)NC(=O)[C@@H]2CCCN2C(=O)/C=C\C(=O)NCCCC[C@@H](C(N)=O)NC(=O)[C@H](Cc2c[nH]c3ccccc23)NC1=O | 0 |
| N=C(N)NCCC[C@@H]1NC(=O)[C@@H](Cc2ccccc2)NC(=O)c2nccnc2C(=O)NCCCC[C@@H](C(N)=O)NC(=O)[C@H](Cc2c[nH]c3ccccc23)NC1=O | 70 |
| N=C(N)NCCC[C@@H]1NC(=O)[C@@H](Cc2ccccc2)NC(=O)[C@@H]2CCCN2C(=O)c2ccccc2C(=O)NCCCC[C@@H](C(N)=O)NC(=O)[C@H](Cc2c[nH]c3ccccc23)NC1=O | 100 |

target: T1, Melanocortin receptor 5; test: Agonist activity at human MC5 receptor expressed in HEK293 cells assessed as intracellular cAMP accumulation at 10 uM relative to MT2; type: functional, cell-based; outline: as §2

| Compound | Activity [%] |
| --- | --- |
| N=C(N)NCCC[C@@H]1NC(=O)[C@@H](Cc2ccc3ccccc3c2)NC(=O)[C@@H]2CCCN2C(=O)/C=C\C(=O)NCCCC[C@@H](C(N)=O)NC(=O)[C@H](Cc2c[nH]c3ccccc23)NC1=O | 0 |
| N=C(N)NCCC[C@@H]1NC(=O)[C@@H](Cc2ccccc2)NC(=O)c2nccnc2C(=O)NCCCC[C@@H](C(N)=O)NC(=O)[C@H](Cc2c[nH]c3ccccc23)NC1=O | 0 |
| N=C(N)NCCC[C@@H]1NC(=O)[C@@H](Cc2ccccc2)NC(=O)[C@@H]2CCCN2C(=O)c2ccccc2C(=O)NCCCC[C@@H](C(N)=O)NC(=O)[C@H](Cc2c[nH]c3ccccc23)NC1=O | 0 |

target: T3, Melanocyte-stimulating hormone receptor (Homo sapiens, UniProt Q01726); test: Agonist activity at human MC1 receptor expressed in HEK293 cells assessed as intracellular cAMP accumulation; type: functional, cell-based
Outline: (§3)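 Stably transfected HEK293 cells seeded 48 h before assay at 50000 cells/well. Cells preincubated 1 min at 37 °C in Earle's balanced salt solution with 0.5 mM IBMX, then exposed to varying peptide concentrations for 3 min at 37 °C. Cells boiled 7 min, cAMP quantified by [3H]cAMP/PKA competition against a standard curve.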
Target sequence in this assay (Q01726 whole entry): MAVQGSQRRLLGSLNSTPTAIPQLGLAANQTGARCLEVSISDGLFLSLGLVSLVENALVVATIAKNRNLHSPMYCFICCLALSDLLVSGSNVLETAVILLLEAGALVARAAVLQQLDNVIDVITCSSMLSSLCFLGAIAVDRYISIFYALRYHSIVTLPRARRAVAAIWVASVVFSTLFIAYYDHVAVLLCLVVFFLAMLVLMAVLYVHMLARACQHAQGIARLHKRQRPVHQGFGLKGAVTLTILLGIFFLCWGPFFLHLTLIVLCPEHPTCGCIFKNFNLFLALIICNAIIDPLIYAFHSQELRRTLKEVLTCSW

| Compound | EC50 [µM] |
| --- | --- |
| N=C(N)NCCC[C@@H]1NC(=O)[C@@H](Cc2ccccc2)NC(=O)c2nccnc2C(=O)NCCCC[C@@H](C(N)=O)NC(=O)[C@H](Cc2c[nH]c3ccccc23)NC1=O | > 10 |

target: T1, Melanocortin receptor 5; test: Agonist activity at human MC5 receptor expressed in HEK293 cells assessed as intracellular cAMP accumulation at 10 uM; type: functional, cell-based; outline: as §2

| Compound | Activity [%] |
| --- | --- |
| N=C(N)NCCC[C@@H]1NC(=O)[C@@H](Cc2ccc3ccccc3c2)NC(=O)[C@@H]2CCCN2C(=O)/C=C\C(=O)NCCCC[C@@H](C(N)=O)NC(=O)[C@H](Cc2c[nH]c3ccccc23)NC1=O | 0 |
| N=C(N)NCCC[C@@H]1NC(=O)[C@@H](Cc2ccccc2)NC(=O)c2nccnc2C(=O)NCCCC[C@@H](C(N)=O)NC(=O)[C@H](Cc2c[nH]c3ccccc23)NC1=O | 0 |
| N=C(N)NCCC[C@@H]1NC(=O)[C@@H](Cc2ccccc2)NC(=O)[C@@H]2CCCN2C(=O)c2ccccc2C(=O)NCCCC[C@@H](C(N)=O)NC(=O)[C@H](Cc2c[nH]c3ccccc23)NC1=O | 0 |

target: T4, Melanocortin receptor 4 (Homo sapiens, UniProt P32245); test: Agonist activity at human MC4 receptor expressed in HEK293 cells assessed as intracellular cAMP accumulation at 10 uM; type: functional, cell-based; outline: as §2
T4 sequence (P32245 whole entry): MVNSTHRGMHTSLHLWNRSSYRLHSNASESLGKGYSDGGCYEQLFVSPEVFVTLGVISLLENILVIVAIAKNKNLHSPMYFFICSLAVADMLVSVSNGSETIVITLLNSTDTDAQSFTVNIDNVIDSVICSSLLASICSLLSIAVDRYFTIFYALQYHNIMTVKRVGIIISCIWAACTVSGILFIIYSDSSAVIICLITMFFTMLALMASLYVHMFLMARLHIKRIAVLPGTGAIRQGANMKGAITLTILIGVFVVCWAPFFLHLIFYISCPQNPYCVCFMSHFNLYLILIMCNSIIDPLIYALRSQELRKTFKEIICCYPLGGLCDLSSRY

| Compound | Activity [%] |
| --- | --- |
| N=C(N)NCCC[C@@H]1NC(=O)[C@@H](Cc2ccc3ccccc3c2)NC(=O)[C@@H]2CCCN2C(=O)/C=C\C(=O)NCCCC[C@@H](C(N)=O)NC(=O)[C@H](Cc2c[nH]c3ccccc23)NC1=O | 0 |
| N=C(N)NCCC[C@@H]1NC(=O)[C@@H](Cc2ccccc2)NC(=O)c2nccnc2C(=O)NCCCC[C@@H](C(N)=O)NC(=O)[C@H](Cc2c[nH]c3ccccc23)NC1=O | 0 |
| N=C(N)NCCC[C@@H]1NC(=O)[C@@H](Cc2ccccc2)NC(=O)[C@@H]2CCCN2C(=O)c2ccccc2C(=O)NCCCC[C@@H](C(N)=O)NC(=O)[C@H](Cc2c[nH]c3ccccc23)NC1=O | 0 |

target: T3, Melanocyte-stimulating hormone receptor; test: Agonist activity at human MC1 receptor expressed in HEK293 cells assessed as intracellular cAMP accumulation at 10 uM; type: functional, cell-based; outline: as §2
Target sequence in this assay (Q01726 whole entry, looked up): as the sequence (Q01726 whole entry) above

| Compound | Activity [%] |
| --- | --- |
| N=C(N)NCCC[C@@H]1NC(=O)[C@@H](Cc2ccc3ccccc3c2)NC(=O)[C@@H]2CCCN2C(=O)/C=C\C(=O)NCCCC[C@@H](C(N)=O)NC(=O)[C@H](Cc2c[nH]c3ccccc23)NC1=O | 0 |
| N=C(N)NCCC[C@@H]1NC(=O)[C@@H](Cc2ccccc2)NC(=O)[C@@H]2CCCN2C(=O)c2ccccc2C(=O)NCCCC[C@@H](C(N)=O)NC(=O)[C@H](Cc2c[nH]c3ccccc23)NC1=O | 0 |

target: T4, Melanocortin receptor 4; test: biochemical; type: cell-based, HEK293

| Compound | IC50 [µM] |
| --- | --- |
| NC(=O)[C@@H]1CCCCNC(=O)c2cccc(n2)C(=O)N[C@H](Cc2ccc3ccccc3c2)C(=O)N[C@@H](CCCN=C(N)N)C(=O)N[C@@H](Cc2c[nH]c3ccccc23)C(=O)N1 | > 1 |
| N=C(N)NCCC[C@@H]1NC(=O)[C@@H](Cc2ccc3ccccc3c2)NC(=O)[C@@H]2CCCN2C(=O)/C=C\C(=O)NCCCC[C@@H](C(N)=O)NC(=O)[C@H](Cc2c[nH]c3ccccc23)NC1=O | 0.52 |
| N=C(N)NCCC[C@@H]1NC(=O)[C@@H](Cc2ccccc2)NC(=O)c2nccnc2C(=O)NCCCC[C@@H](C(N)=O)NC(=O)[C@H](Cc2c[nH]c3ccccc23)NC1=O | > 10 |
| N=C(N)NCCC[C@@H]1NC(=O)[C@@H](Cc2ccccc2)NC(=O)[C@@H]2CCCN2C(=O)c2ccccc2C(=O)NCCCC[C@@H](C(N)=O)NC(=O)[C@H](Cc2c[nH]c3ccccc23)NC1=O | 0.777 |

target: T2, Melanocortin receptor 3; test: Agonist activity at human MC3 receptor expressed in HEK293 cells assessed as intracellular cAMP accumulation at 10 uM; type: functional, cell-based; outline: as §2

| Compound | Activity [%] |
| --- | --- |
| N=C(N)NCCC[C@@H]1NC(=O)[C@@H](Cc2ccc3ccccc3c2)NC(=O)[C@@H]2CCCN2C(=O)/C=C\C(=O)NCCCC[C@@H](C(N)=O)NC(=O)[C@H](Cc2c[nH]c3ccccc23)NC1=O | 0 |

target: T4, Melanocortin receptor 4; test: Agonist activity at human MC4 receptor expressed in HEK293 cells assessed as intracellular cAMP accumulation at 10 uM relative to MT2; type: functional, cell-based; outline: as §2

| Compound | Activity [%] |
| --- | --- |
| N=C(N)NCCC[C@@H]1NC(=O)[C@@H](Cc2ccc3ccccc3c2)NC(=O)[C@@H]2CCCN2C(=O)/C=C\C(=O)NCCCC[C@@H](C(N)=O)NC(=O)[C@H](Cc2c[nH]c3ccccc23)NC1=O | 0 |
| N=C(N)NCCC[C@@H]1NC(=O)[C@@H](Cc2ccccc2)NC(=O)c2nccnc2C(=O)NCCCC[C@@H](C(N)=O)NC(=O)[C@H](Cc2c[nH]c3ccccc23)NC1=O | 0 |
| N=C(N)NCCC[C@@H]1NC(=O)[C@@H](Cc2ccccc2)NC(=O)[C@@H]2CCCN2C(=O)c2ccccc2C(=O)NCCCC[C@@H](C(N)=O)NC(=O)[C@H](Cc2c[nH]c3ccccc23)NC1=O | 0 |

target: T3, Melanocyte-stimulating hormone receptor; test: Displacement of [125I][Nle4,D-Phe7]alpha-MSH from human MC1 receptor expressed in HEK293 cells; type: cell-based; outline: as §1
Target sequence in this assay (Q01726 whole entry): as above

| Compound | IC50 [µM] |
| --- | --- |
| NC(=O)[C@@H]1CCCCNC(=O)c2cccc(n2)C(=O)N[C@H](Cc2ccc3ccccc3c2)C(=O)N[C@@H](CCCN=C(N)N)C(=O)N[C@@H](Cc2c[nH]c3ccccc23)C(=O)N1 | > 10 |
| N=C(N)NCCC[C@@H]1NC(=O)[C@@H](Cc2ccc3ccccc3c2)NC(=O)[C@@H]2CCCN2C(=O)/C=C\C(=O)NCCCC[C@@H](C(N)=O)NC(=O)[C@H](Cc2c[nH]c3ccccc23)NC1=O | > 10 |
| N=C(N)NCCC[C@@H]1NC(=O)[C@@H](Cc2ccccc2)NC(=O)c2nccnc2C(=O)NCCCC[C@@H](C(N)=O)NC(=O)[C@H](Cc2c[nH]c3ccccc23)NC1=O | 0.412 |
| N=C(N)NCCC[C@@H]1NC(=O)[C@@H](Cc2ccccc2)NC(=O)[C@@H]2CCCN2C(=O)c2ccccc2C(=O)NCCCC[C@@H](C(N)=O)NC(=O)[C@H](Cc2c[nH]c3ccccc23)NC1=O | > 10 |

target: T3, Melanocyte-stimulating hormone receptor; test: Agonist activity at human MC1 receptor expressed in HEK293 cells assessed as intracellular cAMP accumulation at 10 uM relative to MT2; type: functional, cell-based; outline: as §2
Target sequence in this assay (Q01726 whole entry, looked up): as the sequence (Q01726 whole entry) above

| Compound | Activity [%] |
| --- | --- |
| N=C(N)NCCC[C@@H]1NC(=O)[C@@H](Cc2ccc3ccccc3c2)NC(=O)[C@@H]2CCCN2C(=O)/C=C\C(=O)NCCCC[C@@H](C(N)=O)NC(=O)[C@H](Cc2c[nH]c3ccccc23)NC1=O | 0 |
| N=C(N)NCCC[C@@H]1NC(=O)[C@@H](Cc2ccccc2)NC(=O)c2nccnc2C(=O)NCCCC[C@@H](C(N)=O)NC(=O)[C@H](Cc2c[nH]c3ccccc23)NC1=O | 60 |
| N=C(N)NCCC[C@@H]1NC(=O)[C@@H](Cc2ccccc2)NC(=O)[C@@H]2CCCN2C(=O)c2ccccc2C(=O)NCCCC[C@@H](C(N)=O)NC(=O)[C@H](Cc2c[nH]c3ccccc23)NC1=O | 0 |

target: T2, Melanocortin receptor 3; test: biochemical; type: cell-based, HEK293

| Compound | IC50 [µM] |
| --- | --- |
| NC(=O)[C@@H]1CCCCNC(=O)c2cccc(n2)C(=O)N[C@H](Cc2ccc3ccccc3c2)C(=O)N[C@@H](CCCN=C(N)N)C(=O)N[C@@H](Cc2c[nH]c3ccccc23)C(=O)N1 | > 1 |
| N=C(N)NCCC[C@@H]1NC(=O)[C@@H](Cc2ccc3ccccc3c2)NC(=O)[C@@H]2CCCN2C(=O)/C=C\C(=O)NCCCC[C@@H](C(N)=O)NC(=O)[C@H](Cc2c[nH]c3ccccc23)NC1=O | 0.02 |
| N=C(N)NCCC[C@@H]1NC(=O)[C@@H](Cc2ccccc2)NC(=O)c2nccnc2C(=O)NCCCC[C@@H](C(N)=O)NC(=O)[C@H](Cc2c[nH]c3ccccc23)NC1=O | 1.1 |
| N=C(N)NCCC[C@@H]1NC(=O)[C@@H](Cc2ccccc2)NC(=O)[C@@H]2CCCN2C(=O)c2ccccc2C(=O)NCCCC[C@@H](C(N)=O)NC(=O)[C@H](Cc2c[nH]c3ccccc23)NC1=O | > 1 |

target: T2, Melanocortin receptor 3; test: Agonist activity at human MC3 receptor expressed in HEK293 cells assessed as intracellular cAMP accumulation; type: functional, cell-based; outline: as §3

| Compound | EC50 [µM] |
| --- | --- |
| N=C(N)NCCC[C@@H]1NC(=O)[C@@H](Cc2ccccc2)NC(=O)c2nccnc2C(=O)NCCCC[C@@H](C(N)=O)NC(=O)[C@H](Cc2c[nH]c3ccccc23)NC1=O | 0.027 |
| N=C(N)NCCC[C@@H]1NC(=O)[C@@H](Cc2ccccc2)NC(=O)[C@@H]2CCCN2C(=O)c2ccccc2C(=O)NCCCC[C@@H](C(N)=O)NC(=O)[C@H](Cc2c[nH]c3ccccc23)NC1=O | 0.095 |
